M18AAP inhibitor – PfM18AAP enzyme inhibition; recombinant PfM18AAP, H-Glu-NHMec fluorogenic cleavage; AID 1822; 290,000 compounds, 1.2% hits; inhibition, % at 7.35 µM;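 active means inhibition above the campaign mean inhibition over all tested compounds plus 3 SD, cut at about 28% in these data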
HCV core dimer – HCV core protein dimerization inhibition. TR-FRET GST/Flag-core106 dimerization, 1536-well. inhibition, % at 5 µM. 300,000 compounds, 0.33% hits. AID 1899;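 active means inhibition above the mean of all tested compounds plus 3 SD, set per screening campaign, cut at about 45% in these data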
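System: GST-tagged and Flag-tagged HCV core protein residues 1-106 / Input: core106 proteins, GST 13.5 nM and Flag 17 nM / Buffer or medium: KF-containing HEPES buffer, pH 7.45, DTT, CHAPS, BSA / Probe or stimulus: Eu-anti-GST and XL665-anti-Flag labelled anti-tag antibodies / Schedule: 4 h, 22.5 °C incubation / Technique: TR-FRET 671 and 617 nm emission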
NS3 helicase inh – HCV NS3 helicase inhibition; NS3 helicase DNA unwinding, Cy5 molecular beacon fluorescence; inhibition, % at 10.9 µM; 290,000 compounds, 0.56% hits;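 active means inhibition above the mean of all tested compounds plus 3 SD, set per campaign, cut at about 35% in these data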
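Test system: hepatitis C virus NS3 helicase domain fragment enzyme. Also added: annealed dual-labelled DNA beacon duplex, ATP-started. Timing: 60 min unwinding reaction at 25 °C after ATP addition. Technique: Cy5 fluorescence. Measure: % inhibition of unwinding.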
EBNA-1 inhibitor – blocks EBNA-1 binding to DNA | 300,000 compounds, 0.34% hits | inhibition, % at 14.8 µM | EBNA-1 DNA binding, fluorescence polarization; in the data active means inhibition above about 28%
ALR inh – inhibitors of human sulfhydryl oxidase ALR. 290,000 compounds, 3.8% hits. inhibition, % (no concentration beside the values). AID 485317. purified ALR, DTT oxidation, H2O2 HRP-luminol luminescence;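 active means mean replicate inhibition above about 79%, with every replicate also reaching it, limit read from the data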
Target sequence (P55789 whole entry, looked up): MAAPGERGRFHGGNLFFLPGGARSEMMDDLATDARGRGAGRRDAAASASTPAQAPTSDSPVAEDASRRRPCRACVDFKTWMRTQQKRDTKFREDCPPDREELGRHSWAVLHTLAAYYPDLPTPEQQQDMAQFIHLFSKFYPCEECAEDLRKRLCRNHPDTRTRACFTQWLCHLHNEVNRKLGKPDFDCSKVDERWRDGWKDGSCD
ZTA counter – ZTA (EBV) inhibition in EBNA-1 counter-screen; 320,000 compounds, 0.15% hits; P03206; inhibition, % at 11 µM; ZTA-DNA binding, fluorescence polarization; in the data active means inhibition above about 33%
Target sequence (P03206 whole entry, looked up): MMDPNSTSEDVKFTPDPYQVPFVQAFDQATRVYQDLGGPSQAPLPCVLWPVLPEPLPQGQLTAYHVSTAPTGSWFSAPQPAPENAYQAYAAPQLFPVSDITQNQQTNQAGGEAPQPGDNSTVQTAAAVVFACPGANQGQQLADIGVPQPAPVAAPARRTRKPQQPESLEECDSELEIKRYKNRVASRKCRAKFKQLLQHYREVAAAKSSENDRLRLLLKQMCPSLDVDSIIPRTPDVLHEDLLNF
Each line names hits and unclear results; the compound was inactive in the other large screens. Rows were chosen to be rich in hits. Some 5.2% of all compounds tested hit in one or more screens of this group.

O=C(O)CCN1C(=O)/C(=C/c2ccc(-c3nc4ccccc4s3)o2)SC1=S	none
Nc1nccnc1C(=O)OCC(=O)Nc1ccc2[nH]c(=O)[nH]c2c1	none (no result: M18AAP inhibitor, NS3 helicase inh)
CCN(Cc1ccncc1)C(=O)C(CO)c1ccccc1 (stereo not drawn)	none
Cc1sc2nc(CN3CCC(C)CC3)nc(Cl)c2c1C	ALR inh 97.3
O=C(Nc1cccc(OCC(=O)N2CCOCC2)c1)c1ccc(C(F)(F)F)cc1	none
CC(=O)NC12CC3CC(C1)CC(C(=O)N(C)CC(=O)Nc1ccccc1Cl)(C3)C2	none (no result: M18AAP inhibitor, NS3 helicase inh)
CC(OC(=O)c1ccc(S(=O)(=O)N2CCCCC2)cc1)C(=O)NC1CCCCC1C (stereo not drawn)	none
O=C(NCCC1CCCCN1S(=O)(=O)c1ccccc1)C(=O)NCc1ccncc1 (stereo not drawn)	none (no result: M18AAP inhibitor, NS3 helicase inh)
CCOC(=O)N1CCC(N2C(=O)c3ccc(C(=O)O)cc3C2=O)CC1	none
C=CCOc1ccc(CNC(C)(C)CO)cc1OCC	none
COc1ccc(NS(=O)(=O)c2cc(NC(=O)/C=C/c3cccs3)ccc2N2CCOCC2)cc1	EBNA-1 inhibitor 73
Cc1cccc(N(C)S(=O)(=O)c2ccc3c(c2)C(C)(C)C(=O)N3C)c1	HCV core dimer 54
CCc1ccc(NC(=O)C2CCN(S(=O)(=O)c3ccc4[nH]c(=O)ccc4c3)CC2)cc1	none
COc1ccc(N2CCN(C(CNC(=O)C(=O)NCc3cccnc3)c3ccco3)CC2)cc1 (stereo not drawn)	none
COC(=O)c1ccc(CSc2n[nH]c(=S)s2)o1	ALR inh 92
O=S(=O)(Nc1ncn[nH]1)c1ccc(Cl)cc1	M18AAP inhibitor 59
C/C(=N\N(Cc1ccccc1)c1ccccc1)c1cccnc1	ALR inh 99
O=C(O)/C=C/C(=O)Nc1ccc(OCc2ccccc2)cc1	none
Cc1ccc(NC(=S)NNc2ncc(C(F)(F)F)cc2Cl)cc1	none
O=C(Nc1nnc(C2CC2)o1)c1ccc(S(=O)(=O)N2CCCc3ccccc32)cc1	ALR inh 96 (no result: M18AAP inhibitor, NS3 helicase inh)
CCC(=O)Oc1ccc(C/C(=N\O)c2ccc(O)cc2O)o1	ALR inh 98
CCOc1cc(/C=N\NC(=O)CC(=O)NCCc2ccccc2)ccc1O	ALR inh 99
CS(=O)(=O)N1CCN=C1SCc1ccccc1	none
Cc1noc(C)c1N=Nc1ccccc1C(=O)O	none
CCn1c(-c2cc(-c3ccc(C)cc3)nc3ccccc23)n[nH]c1=S	none (no result: ALR inh)
Nc1cc([N+](=O)[O-])ccc1Nc1ccc(O)cc1	ALR inh 98.8
Cc1ccc2c(c1)C(=O)C(=O)N2CCOc1ccccc1	M18AAP inhibitor 39
CCc1ccc(C(=O)/C=C/Nc2ccc(S(=O)(=O)Nc3onc(C)c3C)cc2)cc1	ALR inh 97
O=C(NCc1ccco1)c1ccc(Oc2ccccc2)cc1	ALR inh 90
Cc1cccc(C(=O)NC(=S)N2CCN(C(=S)NC(=O)c3cccc(C)c3)CC2)c1	none
Cc1cc(NC(=O)CN2C(=O)N(C)C3(CCCCC3)C2=O)ccc1Br	none (no result: M18AAP inhibitor, HCV core dimer, NS3 helicase inh, EBNA-1 inhibitor)
O=C(NC(=S)N1CCCc2ccccc21)c1ccccc1	ALR inh 99
COCCNC(=S)N(CCc1c(C)[nH]c2ccccc12)Cc1ccco1	ALR inh 87
CC1(C)C(=O)C2(CCCCC2)C(=O)OC1c1cccc([N+](=O)[O-])c1 (stereo not drawn)	none
COCc1nnc(NC(=O)c2ccc(S(=O)(=O)N3CCCc4ccccc43)cc2)o1	ALR inh 86
O=S1(=O)NC(CC2=CCCCC2)C2CCCCC2O1 (stereo not drawn)	none
COC(=O)Cc1[nH]n(-c2nc3ccccc3s2)c(=O)c1C(C)=Nc1ccc(C)cc1	ALR inh 98
Cc1cccc(NC(=S)NC(=O)/C=C/c2ccco2)c1	none
Cc1ccccc1NC1=C/C(=N\S(=O)(=O)c2ccc(C(=O)O)cc2)c2ccccc2C1=O	ZTA counter 57 (no result: ALR inh)
COc1ccccc1Cn1c(SCC(N)=O)nc2c(oc3ccccc32)c1=O	none (no result: HCV core dimer, EBNA-1 inhibitor, ALR inh, ZTA counter)
CCOC(=O)C1CCN(S(=O)(=O)c2cccc(-c3csc(C)n3)c2)CC1	ALR inh 99
Cc1ccc(N2C(=O)N(CC(=O)Nc3ccc(F)c(F)c3)C(=O)C2C)cc1 (stereo not drawn)	none (no result: M18AAP inhibitor, NS3 helicase inh, ALR inh)
O=C(O)c1ccc(-n2c(/C=C/c3cccc([N+](=O)[O-])c3)nc3ccccc3c2=O)cc1	ALR inh 90
CCN(CCNC(=O)c1ccc(C#N)cc1)c1cccc(C)c1	ALR inh 98
Oc1ccc(-c2nc3cnccn3c2Nc2ccc3c(c2)OCCO3)cc1	ALR inh 99
COc1ccccc1N=c1oc2cc(O)ccc2cc1C(=O)NCC1CCCO1 (stereo not drawn)	ALR inh 92.1
COc1ccc(-c2nc(CS(=O)(=O)CC(=O)NCc3ccc(F)cc3)c(C)o2)cc1	none
O=C(Nc1cccc(NC(=O)c2ccccc2Cl)c1)c1ccc(F)cc1	none
CCOC(=O)[C@H]1[C@H]2COc3ccc(Cl)cc3[C@@H]2N2C(=O)[C@@H](C)NC(=O)[C@@]12C	none (no result: M18AAP inhibitor, HCV core dimer, NS3 helicase inh, EBNA-1 inhibitor, ZTA counter)
Fc1ccc2nc(N3CCOCC3)sc2c1	none (no result: ALR inh)
COc1ccc(N=C2NC(=O)/C(=C/c3ccco3)S2)cc1	none
Cc1[nH]n(-c2ccccc2)c(=S)c1C=Nc1cccc([N+](=O)[O-])c1	M18AAP inhibitor 50
CCOC(=O)c1c(NC(=O)C2C3C=CC(C3)C2(C)C(=O)O)sc2c1CCCC2 (stereo not drawn)	ALR inh 91.0
COc1ccc(S(=O)(=O)N(C(=O)C(C)C)c2ccc3oc(=O)sc3c2)cc1	none
CCCCc1nnc(NC(=O)c2oc3ccccc3c2C)s1	none (no result: M18AAP inhibitor, NS3 helicase inh)
OC[C@@H](O)[C@H](O)C(/C=N/Nc1ccccc1)=N\Nc1ccccc1	ALR inh 99
O=C(OCC(=O)N1CCN(c2ccccc2)CC1)c1ccc2ccccc2n1	ALR inh 97
Cc1ccc(NC(=O)CSc2nc(O)c(Cc3ccccc3)c(=O)n2-c2ccccc2)cc1	ALR inh 98.8
Cc1cc(-c2csc3nc[nH]c(=S)c23)cc(C)c1C	ALR inh 97.3
N#Cc1c(SCC(N)=O)nc2c(c1-c1ccc(OCc3ccccc3)cc1)CCCC2	none (no result: HCV core dimer, EBNA-1 inhibitor, ALR inh, ZTA counter)
Cc1ccc(NC(=O)CSc2nnc(CCC(=O)O)c(=O)[nH]2)cc1	ALR inh 98.4
Clc1cccc(CSc2ccc(-c3ccco3)nn2)c1	ALR inh 98
CCOC(=O)/C(=N/Nc1ccccc1)N1CCCc2ccccc21	ALR inh 94

Screens: PubChem, several laboratories
